Laboratory results reported in ChEMBL document CHEMBL3525963, “Tissue distribution and elimination of [14C]apixaban in rats” (Drug Metab Dispos, 2011).

What was measured:
Design in all cases: dose 5 mg/kg, dosed compound name [14C]-apixaban, route oral
Conditions in all cases: in vivo
Rattus norvegicus [1] = assay: Biodistribution in fetal liver of pregnant Sprague-Dawley rat at 5 mg/kg, po administered as single dose measured after 8 hrs; type: ADME, organism-based
Outline: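 Pregnant SD rats received a single oral gavage of [14C]apixaban at 5 mg/kg (100 μCi/kg; 1.0 mg/mL, 20 μCi/mL in 0.5% Tween 80/Labrafil) after fasting, one dam per time point. Frozen carcasses were cut into 40 µm sagittal sections and read by phosphor-imaging QWBA against [14C]glucose standards. Fetal tissue radioactivity is reported as µg eq/g, with LLOQ 0.037 µg eq/g.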

Rattus norvegicus [2] = assay: Biodistribution in female Sprague-Dawley rat pituitary gland at 5 mg/kg, po administered as single dose measured after 8 hrs; type: ADME, organism-based
Outline: (§1)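 [14C]apixaban (20 μCi/mL in dosing solution) in 0.5% Tween 80 in Labrafil given by oral gavage to fasted female rats, 206-213 g, at 100 μCi/kg. One rat per time point was euthanized and snap-frozen. Sagittal 40 µm whole-body sections were read by QWBA phosphor imaging against [14C]glucose standards. Results are in µg eq apixaban/g, with LLOQ 0.037 μg eq/g.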

Brain [3] = assay: Biodistribution in female Sprague-Dawley rat brain at 5 mg/kg, po administered as single dose measured after 72 hrs; type: ADME, organism-based
Outline: (§2)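 [14C]Apixaban (1.0 mg/mL, 20 μCi/mL in 0.5% Tween 80 in Labrafil) given as a single oral gavage of 5 mg/kg (100 μCi/kg) to fasted female SD rats, one rat per time point. Carcasses were frozen in hexane/dry ice and cut into 40 µm sagittal sections for QWBA against [14C]glucose standards. Brain radioactivity is reported as µg eq/g, with LLOQ 0.037 µg eq/g.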

Brain [4] = assay: Biodistribution in female Sprague-Dawley rat brain at 5 mg/kg, po administered as single dose measured after 24 hrs; type: ADME, organism-based; outline: as §2
Rattus norvegicus [5] = assay: Biodistribution in female Sprague-Dawley rat bone marrow at 5 mg/kg, po administered as single dose measured after 4 hrs; type: ADME, organism-based; outline: as §1
Pancreas [6] = assay: Biodistribution in pregnant Sprague-Dawley rat pancreas at 5 mg/kg, po administered as single dose measured after 24 hrs; type: ADME, organism-based
Outline: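 Pregnant SD rats (270-319 g) were fasted overnight and given one oral gavage of 5 mg/kg (100 μCi/kg) in 0.5% Tween 80 in Labrafil. One rat was euthanized per time point (0.5, 1, 4, 8, 24, 48 h) and the carcass frozen. 40 µm sagittal sections were phosphor-imaged against [14C]glucose standards and results reported as µg eq/g; LLOQ 0.037 µg eq/g.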

Rattus norvegicus [7] = assay: Biodistribution in male Sprague-Dawley rat bone marrow at 5 mg/kg, po administered as single dose measured after 0.5 hrs; type: ADME, organism-based
Outline: (§3)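 Fasted male rats, 225-252 g, received [14C]apixaban by single oral gavage at 100 μCi/kg in 0.5% Tween 80/Labrafil. One rat was killed per time point and the carcass frozen. Tissue radioactivity was quantified by QWBA (40 µm sagittal sections, phosphor plate, [14C]glucose calibration) as µg eq apixaban/g, with LLOQ 0.037 μg eq/g.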

Rattus norvegicus [8] = assay: Biodistribution in fetal kidney of pregnant Sprague-Dawley rat at 5 mg/kg, po administered as single dose measured after 48 hrs; type: ADME, organism-based
Outline: (§4)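 Quantitative whole-body autoradiography was run after a single 5 mg/kg (100 μCi/kg) oral gavage to fasted female or pregnant SD rats, one rat per time point. Carcasses were frozen in hexane/dry ice, and 40 µm sagittal sections were dried at −20°C for at least 48 h. Sections were exposed to a phosphor plate alongside [14C]glucose standards (0.001–6.5 µCi/g). Results are µg eq/g, with LLOQ 0.037 µg eq/g.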

Heart [9] = assay: Biodistribution in male Sprague-Dawley rat heart at 5 mg/kg, po administered as single dose measured after 0.5 hrs; type: ADME, organism-based
Outline: (§5)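 [¹⁴C]Apixaban given by oral gavage at 5 mg/kg (100 μCi/kg) in 0.5% Tween 80 in Labrafil (1.0 mg/mL dosing solution) to rats fasted overnight through 4 h post-dose. One rat per time point; carcass frozen in hexane/dry ice. Quantitative whole-body autoradiography used 40 µm sagittal sections and a phosphor imaging plate calibrated with [¹⁴C]glucose standards (0.001–6.5 μCi/g). Read-out in µg eq apixaban/g; LLOQ 0.037 μg eq/g.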

Rattus norvegicus [10] = assay: Biodistribution in female Sprague-Dawley rat pituitary gland at 5 mg/kg, po administered as single dose measured after 24 hrs; type: ADME, organism-based; outline: as §4
Pancreas [11] = assay: Biodistribution in male Sprague-Dawley rat pancreas at 5 mg/kg, po administered as single dose measured after 72 hrs; type: ADME, organism-based
Outline: (§6)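 Fasted male SD rats (225-252 g) each received one oral gavage dose of [14C]apixaban, 5 mg/kg (100 μCi/kg), in 0.5% Tween 80/Labrafil vehicle. One rat was killed per time point, from 0.5 to 168 h. Frozen carcasses were cut into 40 µm sagittal whole-body sections and read by QWBA phosphor imaging against [14C]glucose calibrants. Results are in µg apixaban eq/g; BLQ <0.037 µg eq/g.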

Rattus norvegicus [12] = assay: Biodistribution in female Sprague-Dawley rat kidney cortex at 5 mg/kg, po administered as single dose measured after 72 hrs; type: ADME, organism-based; outline: as §4
Rattus norvegicus [13] = assay: Biodistribution in male Sprague-Dawley rat pituitary gland at 5 mg/kg, po administered as single dose measured after 1 hr; type: ADME, organism-based
Rattus norvegicus [14] = assay: Biodistribution in pregnant Sprague-Dawley rat kidney cortex at 5 mg/kg, po administered as single dose measured after 24 hrs; type: ADME, organism-based
Harderian gland [15] = assay: Biodistribution in female Sprague-Dawley rat harderian gland at 5 mg/kg, po administered as single dose measured after 8 hrs; type: ADME, organism-based; outline: as §5
Rattus norvegicus [16] = assay: Biodistribution in pregnant Sprague-Dawley rat kidney cortex at 5 mg/kg, po administered as single dose measured after 0.5 hrs; type: ADME, organism-based
Rattus norvegicus [17] = assay: Biodistribution in female Sprague-Dawley rat kidney cortex at 5 mg/kg, po administered as single dose measured after 24 hrs; type: ADME, organism-based; outline: as §4
Brain [18] = assay: Biodistribution in male Sprague-Dawley rat brain at 5 mg/kg, po administered as single dose measured after 8 hrs; type: ADME, organism-based
Heart [19] = assay: Biodistribution in pregnant Sprague-Dawley rat heart at 5 mg/kg, po administered as single dose measured after 8 hrs; type: ADME, organism-based
Harderian gland [20] = assay: Biodistribution in female Sprague-Dawley rat harderian gland at 5 mg/kg, po administered as single dose measured after 4 hrs; type: ADME, organism-based; outline: as §5
Rattus norvegicus [21] = assay: Biodistribution in male Sprague-Dawley rat brown fat at 5 mg/kg, po administered as single dose measured after 0.5 hrs; type: ADME, organism-based, Brown adipose tissue; outline: as §3
Lung = assay: Biodistribution in female Sprague-Dawley rat lung at 5 mg/kg, po administered as single dose measured after 4 hrs; type: ADME, organism-based; outline: as §5
Spleen = assay: Biodistribution in male Sprague-Dawley rat spleen at 5 mg/kg, po administered as single dose measured after 8 hrs; type: ADME, organism-based; outline: as §6

Work on `COc1ccc(-n2nc(C(N)=O)c3c2C(=O)N(c2ccc(N4CCCC[14C]4=O)cc2)CC3)cc1` yielded a Radiolabel recovery (Rattus norvegicus [1]) of 0.06 ugequiv/g, a Radiolabel recovery (Rattus norvegicus [2]) of 0.22 ugequiv/g and a Radiolabel recovery (Brain [3]) of less than 0.037 ugequiv/g. For the same compound, the Radiolabel recovery (Brain [4]) was less than 0.037 ugequiv/g, the Radiolabel recovery (Rattus norvegicus [5]) was 0.26 ugequiv/g and the Radiolabel recovery (Pancreas [6]) was “Not detected assumed BLQ”. For the same compound, the Radiolabel recovery (Rattus norvegicus [7]) was 0.26 ugequiv/g, the Radiolabel recovery (Rattus norvegicus [8]) was “Not sampled as not visualised in autoradiograph” and the Radiolabel recovery (Heart [9]) was 0.33 ugequiv/g. For the same compound, the Radiolabel recovery (Rattus norvegicus [10]) was “Not detected assumed BLQ”, the Radiolabel recovery (Pancreas [11]) was “Not detected assumed BLQ” and the Radiolabel recovery (Rattus norvegicus [12]) was “Not detected assumed BLQ”. For the same compound, the Radiolabel recovery (Rattus norvegicus [13]) was 0.59 ugequiv/g, the Radiolabel recovery (Rattus norvegicus [14]) was 0.05 ugequiv/g and the Radiolabel recovery (Harderian gland [15]) was 0.22 ugequiv/g. For the same compound, the Radiolabel recovery (Rattus norvegicus [16]) was 2.11 ugequiv/g, the Radiolabel recovery (Rattus norvegicus [17]) was “Not detected assumed BLQ” and the Radiolabel recovery (Brain [18]) was less than 0.037 ugequiv/g. It also gave a Radiolabel recovery (Heart [19]) of 0.06 ugequiv/g, a Radiolabel recovery (Harderian gland [20]) of 1.12 ugequiv/g and a Radiolabel recovery (Rattus norvegicus [21]) of 0.46 ugequiv/g. The Radiolabel recovery (Lung) was 0.51 ugequiv/g and the Radiolabel recovery (Spleen) was 0.09 ugequiv/g.
